Laboratory results as given in ChEMBL document CHEMBL1157729, “Structure-activity relationship and mechanism of action studies of manzamine analogues for the control of neuroinflammation and cerebral infections” (J Med Chem, 2010).
In brackets after ≈: the same amount, converted by molar mass.

Key:
[1] = test system: Plasmodium berghei; assay: Antiplasmodial activity against Plasmodium berghei NK65 infected in Swiss Webster mice (Mus musculus) assessed as inhibition of parasitaemia at 200 mg/kg, perorally administered 1 day after infection measured after 5 days post infection; format: functional; conditions: Plasmodium berghei, NK65, route oral
Procedure, shortened: (§1)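 Male Swiss Webster mice (18-20 g, ≥5/group) inoculated i.p. with 2×10^7 P. berghei NK-65 parasitized RBC, given a single oral dose (100 μl, SSV or dilute HCl vehicle); parasitemia by Giemsa-stained tail blood smears days 5–28; activity as % decrease versus untreated controls on day 5.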

[2] = test system: Plasmodium berghei; assay: Antiplasmodial activity against Plasmodium berghei NK65 infected in Swiss Webster mice (Mus musculus) assessed as average parasitaemia at 1.1 mg/kg, perorally administered 1 day after infection for 3 days measured after 28 days post infection; format: functional; conditions: route oral
Procedure, shortened: (§2)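 Male Swiss Webster mice (18-20 g, ≥5/group) inoculated i.p. with 2×10^7 P. berghei NK-65 parasitized RBC; oral dosing (100 μl, SSV or dilute HCl vehicle) once daily for 3 days from day 1; Giemsa-stained tail blood smears days 5–28; inhibition is % decrease versus untreated controls on day 5.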

[3] = test system: Plasmodium berghei; assay: Antiplasmodial activity against Plasmodium berghei NK65 infected in Swiss Webster mice (Mus musculus) assessed as average parasitaemia at 200 mg/kg, perorally administered 1 day after infection measured after 28 days post infection; format: functional; conditions: Plasmodium berghei, NK65, route oral; procedure, shortened: as §1
[4] = test system: MDCK; assay: Apparent permeability across apical to basolateral side of MDCK cells expressing MDR; format: ADME, cell-based, Canis lupus familiaris; conditions: dog
Procedure, shortened: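 MDR-MDCK cells (passage 12-40) seeded at 75,000 cells/cm2 and grown 8 days on Transwell inserts to a monolayer. Bidirectional transport over 2 h in HBSS pH 7.4 with test substance at 50 μM and caffeine (5 μM) as standard. Donor and receiver samples quantified by LC-MS. Cumulative amount transported plotted against time to derive apparent permeability.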

[5] = test system: Plasmodium berghei; assay: Antiplasmodial activity against Plasmodium berghei NK65 infected in Swiss Webster mice (Mus musculus) assessed as average parasitaemia at 10 mg/kg, perorally administered 1 day after infection for 3 days measured after 28 days post infection; format: functional; conditions: route oral; procedure, shortened: as §2
[6] = test system: Plasmodium berghei; assay: Antiplasmodial activity against Plasmodium berghei NK65 infected in Swiss Webster mice (Mus musculus) assessed as average parasitaemia at 5 mg/kg, perorally administered 1 day after infection for 3 days measured after 7 days post infection; format: functional; conditions: route oral
[7] = test system: Plasmodium berghei; assay: Antiplasmodial activity against Plasmodium berghei NK65 infected in Swiss Webster mice (Mus musculus) assessed as parasitaemia cure at 1.1 mg/kg, perorally administered 1 day after infection for 3 days measured after 28 days post infection; format: functional; conditions: route oral
Procedure, shortened: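 Male Swiss Webster mice (18-20 g), at least 5 per group, inoculated i.p. with 2×10^7 P. berghei NK-65-parasitized red cells from a donor mouse. Oral dosing (100 μl, in SSV or 0.01 M HCl dilutions) from day one post-infection on a 3-day schedule (modified Peters test). Giemsa-stained tail-blood smears read from day 5 to day 28. Cure means no parasitemia through day 28.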

[8] = test system: HeLa; assay: Cell cycle arrest in human HeLa cells assessed as increase in S phase accumulation at 10 uM after 24 hrs by FACS analysis; format: functional
[9] = test system: Plasmodium berghei; assay: Antiplasmodial activity against Plasmodium berghei NK65 infected in Swiss Webster mice (Mus musculus) at 5 mg/kg, po; format: functional
[10] = test system: Plasmodium berghei; assay: Antiplasmodial activity against Plasmodium berghei infected in mice (Mus musculus) at 10 mg/kg, perorally administered 1 day post infection for 3 days; format: functional; conditions: route oral
[11] = test system: Mus musculus; assay: Toxicity in Plasmodium berghei NK65 infected Swiss Webster mice (Mus musculus) at 3 mg/kg, intraperitoneally administered as 10 doses measured after 3 days of inoculation; format: organism-based; parameters: dose 3 mg/kg, route intraperitoneal; conditions: in vivo, ip, 72 h
Procedure, shortened: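 Male Swiss Webster mice (18-20 g), 5 per group, were inoculated i.p. with 2×10^7 P. berghei NK-65 parasitized red cells. Compound was given i.p. at 10×3 mg/kg, with a vehicle-control group. Day of death, mean survival time and cure were recorded. Parasitemia was read on Giemsa-stained tail-blood smears (days 5, 7), with suppression relative to the control mean. Cure meant no parasitemia through day 28.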

[12] = test system: Mus musculus; assay: Toxicity in Plasmodium berghei NK65 infected Swiss Webster mice (Mus musculus) assessed as weight loss at 10 mg/kg, intraperitoneally administered 1 day after infection measured after 3 days post infection; format: organism-based; parameters: dose 10 mg/kg, route intraperitoneal; conditions: in vivo, ip, 72 h
[13] = test system: Plasmodium berghei; assay: Antiplasmodial activity against Plasmodium berghei NK65 infected in Swiss Webster mice (Mus musculus) assessed as average parasitaemia at 100 mg/kg, perorally administered 1 day after infection measured after 21 days post infection; format: functional; conditions: route oral; procedure, shortened: as §1
[14] = test system: Plasmodium berghei; assay: Antiplasmodial activity against Plasmodium berghei NK65 infected in Swiss Webster mice (Mus musculus) assessed as average parasitaemia at 200 mg/kg, perorally administered 1 day after infection measured after 7 days post infection; format: functional; conditions: route oral
[15] = test system: HeLa; assay: Cell cycle arrest in human HeLa cells assessed as increase in G0/G1 phase accumulation at 5 uM after 24 hrs by FACS analysis; format: functional
[16] = test system: Vero; assay: Cytotoxicity against african green monkey Vero cells after 48 hrs by neutral red assay; format: cell-based; conditions: chlorocebus sabaeus
Procedure, shortened: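 Vero cells seeded at 25,000/well and grown 24 h, then exposed to serially diluted samples for 48 h. Viable cells measured by neutral red assay, with doxorubicin as positive control. IC50 taken from dose-response curves.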

[17] = test system: Plasmodium berghei; assay: Antiplasmodial activity against Plasmodium berghei NK65 infected in Swiss Webster mice (Mus musculus) assessed as average parasitaemia at 10 mg/kg, perorally administered 1 day after infection for 3 days measured after 21 days post infection; format: functional; conditions: route oral
[18] = test system: Plasmodium berghei; assay: Antiplasmodial activity against Plasmodium berghei NK65 infected in Swiss Webster mice (Mus musculus) assessed as inhibition of parasitaemia at 100 mg/kg, perorally administered 1 day after infection measured after 5 days post infection; format: functional; conditions: route oral; procedure, shortened: as §1
[19] = test system: Plasmodium berghei; assay: Antiplasmodial activity against Plasmodium berghei NK65 infected in Swiss Webster mice (Mus musculus) assessed as inhibition of parasitaemia at 3.3 mg/kg, perorally administered 1 day after infection for 3 days measured after 5 days post infection; format: functional; conditions: route oral; procedure, shortened: as §2
[20] = test system: HeLa; assay: Cell cycle arrest in human HeLa cells assessed as decrease in G2/M phase accumulation at 3 uM after 24 hrs by FACS analysis; format: functional; parameters: scale not given: the % may be the effect or the level left
[21] = test system: Plasmodium berghei; assay: Antiplasmodial activity against Plasmodium berghei NK65 infected in Swiss Webster mice (Mus musculus) assessed as parasitaemia cure at 3.3 mg/kg, perorally administered 1 day after infection for 3 days measured after 28 days post infection; format: functional; conditions: route oral
Procedure, shortened: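 Male Swiss Webster mice (18-20 g), at least 5 per group, inoculated i.p. with 2×10^7 P. berghei NK-65 parasitized red cells from a donor mouse. Oral dosing (100 μl, in SSV or dilute HCl) from day one after infection, three-day modified Peters suppressive schedule. Giemsa-stained tail blood smears from day 5 through day 28. Inhibition is % parasitemia drop on day 5 versus untreated controls. Cure means no parasitemia through day 28.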

[22] = test system: Mus musculus; assay: Toxicity in Plasmodium berghei NK65 infected Swiss Webster mice (Mus musculus) assessed as weight loss at 300 mg/kg, perorally; format: organism-based; parameters: dose 300 mg/kg, route oral; conditions: in vivo, po
Procedure, shortened: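 P. berghei NK-65 infection in male Swiss Webster mice (18-20 g; 2×10^7 parasitized erythrocytes i.p.; ≥5 per group). A single oral dose of 100 μl, diluted in SSV or 0.01 M HCl, then observation for toxicity signs and body weight. Parasitemia read from Giemsa-stained tail smears from day 5 through day 28. Mice free of parasitemia through day 28 counted as cured.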

[23] = test system: HeLa; assay: Cell cycle arrest in human HeLa cells assessed as increase in S phase accumulation at 20 uM after 24 hrs by FACS analysis; format: functional

## O[C@]12C=C(c3nccc4c3[nH]c3ccccc34)[C@@H]3CCN(CCCC/C=C\CC1)C[C@@]31C[C@@H]3/C=C\CCCCN3[C@H]12 [MANZAMINE A]
[1]
  inhibition in vivo at 200 mg/kg: 100%
[2]
  inhibition in vivo at 1.1 mg/kg: 58.6%
[3]
  inhibition in vivo at 200 mg/kg: 0%
[4]
  Papp: 0.87 ×10⁻⁶ cm/s
[5]
  inhibition in vivo at 10 mg/kg: 3.3%
[6]
  inhibition in vivo at 5 mg/kg: 4.5%
[7]
  inhibition in vivo at 1.1 mg/kg: 0%
[8]
  Activity: 59.1%
[9]
  inhibition in vivo at 5 mg/kg: > 30%
[10]
  Activity: 14.3 days
[11]
  Activity: Non-toxic
[12]
  Activity: Toxic
[13]
  inhibition in vivo at 100 mg/kg: 0%
[14]
  inhibition in vivo at 200 mg/kg: 0%
[15]
  Activity: 56.3%
[16]
  IC50: 0.2 µg/mL (≈ 0.364 µM)
[17]
  inhibition in vivo at 10 mg/kg: 1.9%
[18]
  inhibition in vivo at 100 mg/kg: 100%
[19]
  inhibition in vivo at 3.3 mg/kg: 88%
[20]
  Activity: 13%
[21]
  inhibition in vivo at 3.3 mg/kg: 25%
[22]
  Activity: Non-toxic
[23]
  Activity: 67.2%
